ChEMBL document CHEMBL3868612, “Discovery of a potent and selective ROMK inhibitor with improved pharmacokinetic properties based on an octahydropyrazino[2,1-c][1,4]oxazine scaffold” (Bioorg Med Chem Lett, 2016)

Legend:
Rattus norvegicus [1] = experiment: Antihypertensive activity in […] rat model assessed as increase in diuresis at 30 mg/kg, po qd measured on day 1 post dose relative to control; type: functional
In short: (§1)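 Spontaneously hypertensive rats dosed orally once daily for 3 days at 3, 10 and 30 mg/kg (reference diuretic at 25 mg/kg); 24 h urine output on day 1 expressed as fold increase over vehicle-treated rats; n = 5 per group.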

[2] = Oral bioavailability in Beagle dog at 2 mg/kg administered qd; type: ADME, organism-based, Canis lupus familiaris; settings: in vivo
[3] = Cardiotoxicity in anesthetized cardiovascular guinea pig model assessed as change in QTc interval administered as iv infusion; type: toxicity, organism-based, Cavia porcellus, Heart; settings: in vivo
In short: (§2)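 Anesthetized guinea pig cardiovascular model, n = 3. The compound was given by IV infusion while the QTc interval was monitored. Unbound plasma concentration was taken as the maximal average peak value.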

[4] = target: T1, Somatostatin receptor type 2 (Homo sapiens, UniProt P30874); experiment: Inhibition of Somatostatin receptor type 2 (unknown origin) by radioligand binding assay
[5] = Oral bioavailability in Sprague-Dawley rat at 2 mg/kg; type: ADME, organism-based; settings: in vivo
[6] = Unbound fraction in rat plasma; type: ADME, cell-free
[7] = target: Sodium channel protein type 5 subunit alpha (Homo sapiens, UniProt Q14524); experiment: Inhibition of Nav1.5 (unknown origin)
[8] = Unbound fraction in rhesus monkey plasma; type: ADME, cell-free, Macaca mulatta
[9] = Dose normalized AUC in Sprague-Dawley rat at 2 mg/kg, po; type: ADME, organism-based; settings: in vivo
Rattus norvegicus [10] = experiment: Antihypertensive activity in […] rat model assessed as change in systolic blood pressure at 10 mg/kg, po administered qd measured on day 3; type: functional
In short: (§3)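 Spontaneously hypertensive rats were dosed orally once daily for 3 days. Systolic blood pressure change was read on day 3 relative to vehicle, with n = 5 per group.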

[11] = Unbound fraction in human plasma; type: ADME, cell-free
[12] = Stability in rhesus monkey microsomes assessed as compound remaining at 45 mins; type: ADME, Macaca mulatta, Microsome; settings: read-out: Stability
Rattus norvegicus [13] = experiment: Antihypertensive activity in […] rat model assessed as increase in diuresis at 10 mg/kg, po qd measured on day 1 post dose relative to control; type: functional; in short: as §1
[14] = target: T1, Somatostatin receptor type 2; experiment: Inhibition of Somatostatin receptor type 2 (unknown origin) at 10 uM by radioligand binding assay relative to control
In short: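 Run within a 115-assay off-target panel of enzyme and radioligand binding assays. Inhibition of somatostatin sst2 ligand binding was recorded at a single concentration of 10 μM.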

[15] = Dose normalized AUC in rhesus monkey at 2 mg/kg, po administered qd; type: ADME, organism-based, Macaca mulatta; settings: in vivo
[16] = target: T2, ATP-sensitive inward rectifier potassium channel 1 (Homo sapiens, UniProt P48048); experiment: Inhibition of human ROMK expressed in CHO cells after 6 mins at -70 mV holding potential by electrophysiology method; type: cell-based
T2 sequence (P48048 whole entry): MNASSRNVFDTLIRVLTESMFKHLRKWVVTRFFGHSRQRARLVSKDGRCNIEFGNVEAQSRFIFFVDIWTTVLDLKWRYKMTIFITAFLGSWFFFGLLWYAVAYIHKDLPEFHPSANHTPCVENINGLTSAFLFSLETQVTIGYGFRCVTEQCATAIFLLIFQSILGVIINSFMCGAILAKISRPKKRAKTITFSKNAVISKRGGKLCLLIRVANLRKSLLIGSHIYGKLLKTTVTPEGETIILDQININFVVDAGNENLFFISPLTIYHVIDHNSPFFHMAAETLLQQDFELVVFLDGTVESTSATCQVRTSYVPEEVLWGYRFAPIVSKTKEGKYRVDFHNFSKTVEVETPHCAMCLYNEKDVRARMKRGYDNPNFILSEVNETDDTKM

[17] = Maximum free plasma concentration in iv dosed anesthetized cardiovascular guinea pig model; type: ADME, organism-based, Cavia porcellus; settings: in vivo; in short: as §2
Cytochrome P450 2C9 = Cytochrome P450 2C9 (Homo sapiens, UniProt P11712); experiment: Inhibition of CYP2C9 (unknown origin); type: ADME
[18] = Stability in rhesus monkey hepatocytes assessed as compound remaining at 90 mins; type: ADME, cell-based, Macaca mulatta, Hepatocyte; settings: read-out: Stability
[19] = Dose normalized AUC in Beagle dog at 2 mg/kg, po administered qd; type: ADME, organism-based, Canis lupus familiaris; settings: in vivo
Cytochrome P450 3A4 = Cytochrome P450 3A4 (Homo sapiens, UniProt P08684); experiment: Inhibition of CYP3A4 (unknown origin); type: ADME
[20] = target: Voltage-gated inwardly rectifying potassium channel KCNH2 (Homo sapiens, UniProt Q12809); experiment: Inhibition of human ERG by electrophysiology method
Rattus norvegicus [21] = experiment: Antihypertensive activity in […] rat model assessed as increase in diuresis at 3 mg/kg, po qd measured on day 1 post dose relative to control; type: functional; in short: as §1
[22] = target: Voltage-dependent L-type calcium channel subunit alpha-1C (Homo sapiens, UniProt Q13936); experiment: Inhibition of Cav1.2 (unknown origin)
[23] = Half life in Sprague-Dawley rat at 1 mg/kg, iv or 2 mg/kg, po; type: ADME, organism-based; settings: in vivo
[24] = Half life in rhesus monkey at 1 mg/kg, iv or 2 mg/kg, po administered qd; type: ADME, organism-based, Macaca mulatta; settings: in vivo
[25] = Apparent permeability in pig LLC-PK1 cells; type: ADME, cell-based, Sus scrofa
[26] = target: T3, ATP-sensitive inward rectifier potassium channel 10 (Homo sapiens, UniProt P78508); experiment: Inhibition of Kir4.1 (unknown origin)
T3 sequence (P78508 whole entry): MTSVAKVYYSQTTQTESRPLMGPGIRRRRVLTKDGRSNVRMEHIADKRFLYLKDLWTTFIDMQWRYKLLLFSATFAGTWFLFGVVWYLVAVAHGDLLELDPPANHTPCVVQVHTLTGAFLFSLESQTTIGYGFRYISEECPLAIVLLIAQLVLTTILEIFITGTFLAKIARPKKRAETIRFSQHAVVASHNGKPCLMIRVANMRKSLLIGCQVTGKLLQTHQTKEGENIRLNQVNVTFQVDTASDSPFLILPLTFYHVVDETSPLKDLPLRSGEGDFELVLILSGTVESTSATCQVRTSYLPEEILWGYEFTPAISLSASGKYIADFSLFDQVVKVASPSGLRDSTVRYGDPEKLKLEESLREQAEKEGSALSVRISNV

Rattus norvegicus [27] = experiment: Antihypertensive activity in […] rat model assessed as change in systolic blood pressure at 30 mg/kg, po administered qd measured on day 3; type: functional; in short: as §3
Cytochrome P450 2D6 = Cytochrome P450 2D6 (Homo sapiens, UniProt P10635); experiment: Inhibition of CYP2D6 (unknown origin); type: ADME
[28] = Stability in dog microsomes assessed as compound remaining at 45 mins; type: ADME, Canis lupus familiaris, Microsome; settings: read-out: Stability

T1 sequence (P30874 whole entry): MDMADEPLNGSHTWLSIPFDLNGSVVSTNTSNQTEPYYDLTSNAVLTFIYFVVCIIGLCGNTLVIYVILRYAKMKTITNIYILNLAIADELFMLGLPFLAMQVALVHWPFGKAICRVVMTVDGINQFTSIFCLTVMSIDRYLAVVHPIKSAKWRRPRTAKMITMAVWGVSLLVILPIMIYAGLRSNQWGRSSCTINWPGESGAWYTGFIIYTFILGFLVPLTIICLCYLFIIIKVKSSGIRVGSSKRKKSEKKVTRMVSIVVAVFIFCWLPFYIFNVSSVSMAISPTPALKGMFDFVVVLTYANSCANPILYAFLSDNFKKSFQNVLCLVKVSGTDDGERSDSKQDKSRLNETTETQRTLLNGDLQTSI
Chain of Cytochrome P450 2D6 (P10635 whole entry): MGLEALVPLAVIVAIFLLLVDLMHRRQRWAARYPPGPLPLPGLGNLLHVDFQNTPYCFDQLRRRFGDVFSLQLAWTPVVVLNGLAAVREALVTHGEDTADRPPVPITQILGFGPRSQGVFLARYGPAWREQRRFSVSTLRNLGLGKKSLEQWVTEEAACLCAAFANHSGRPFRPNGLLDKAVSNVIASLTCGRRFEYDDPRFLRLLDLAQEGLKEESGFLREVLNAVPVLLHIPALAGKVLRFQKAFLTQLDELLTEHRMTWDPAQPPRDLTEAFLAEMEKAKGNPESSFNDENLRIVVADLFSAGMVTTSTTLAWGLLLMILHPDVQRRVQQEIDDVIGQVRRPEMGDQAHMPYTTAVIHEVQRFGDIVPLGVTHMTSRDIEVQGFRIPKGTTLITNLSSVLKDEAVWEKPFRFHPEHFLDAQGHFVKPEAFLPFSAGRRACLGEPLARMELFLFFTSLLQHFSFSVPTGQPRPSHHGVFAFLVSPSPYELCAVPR
Chain of Cytochrome P450 3A4 (P08684 whole entry): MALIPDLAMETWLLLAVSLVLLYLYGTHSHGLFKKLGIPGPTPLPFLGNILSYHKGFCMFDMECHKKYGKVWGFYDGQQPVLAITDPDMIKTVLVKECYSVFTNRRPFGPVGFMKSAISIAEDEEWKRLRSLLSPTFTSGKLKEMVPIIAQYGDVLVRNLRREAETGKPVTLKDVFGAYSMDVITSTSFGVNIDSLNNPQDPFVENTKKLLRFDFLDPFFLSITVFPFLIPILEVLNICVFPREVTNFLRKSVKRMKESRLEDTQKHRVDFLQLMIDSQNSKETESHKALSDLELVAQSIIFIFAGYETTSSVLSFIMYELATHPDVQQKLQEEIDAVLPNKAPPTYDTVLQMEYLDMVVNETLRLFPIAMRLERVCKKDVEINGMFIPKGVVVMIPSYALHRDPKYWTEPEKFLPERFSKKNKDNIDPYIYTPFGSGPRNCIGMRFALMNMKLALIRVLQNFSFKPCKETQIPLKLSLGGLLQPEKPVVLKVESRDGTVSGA
Chain of Cytochrome P450 2C9 (P11712 whole entry): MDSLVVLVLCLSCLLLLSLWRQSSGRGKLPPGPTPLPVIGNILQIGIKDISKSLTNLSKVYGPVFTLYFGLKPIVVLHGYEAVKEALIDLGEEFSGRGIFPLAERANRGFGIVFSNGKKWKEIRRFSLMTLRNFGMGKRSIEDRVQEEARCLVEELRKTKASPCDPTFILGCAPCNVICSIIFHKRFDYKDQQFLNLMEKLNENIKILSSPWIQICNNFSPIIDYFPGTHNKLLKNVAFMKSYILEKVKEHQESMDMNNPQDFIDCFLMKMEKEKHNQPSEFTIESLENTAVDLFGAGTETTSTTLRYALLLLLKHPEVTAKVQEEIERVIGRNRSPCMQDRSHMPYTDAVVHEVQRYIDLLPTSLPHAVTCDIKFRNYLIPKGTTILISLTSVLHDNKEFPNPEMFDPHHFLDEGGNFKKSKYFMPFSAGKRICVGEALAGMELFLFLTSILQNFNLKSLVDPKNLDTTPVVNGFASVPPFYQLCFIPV
Chain of Sodium channel protein type 5 subunit alpha (Q14524 whole entry): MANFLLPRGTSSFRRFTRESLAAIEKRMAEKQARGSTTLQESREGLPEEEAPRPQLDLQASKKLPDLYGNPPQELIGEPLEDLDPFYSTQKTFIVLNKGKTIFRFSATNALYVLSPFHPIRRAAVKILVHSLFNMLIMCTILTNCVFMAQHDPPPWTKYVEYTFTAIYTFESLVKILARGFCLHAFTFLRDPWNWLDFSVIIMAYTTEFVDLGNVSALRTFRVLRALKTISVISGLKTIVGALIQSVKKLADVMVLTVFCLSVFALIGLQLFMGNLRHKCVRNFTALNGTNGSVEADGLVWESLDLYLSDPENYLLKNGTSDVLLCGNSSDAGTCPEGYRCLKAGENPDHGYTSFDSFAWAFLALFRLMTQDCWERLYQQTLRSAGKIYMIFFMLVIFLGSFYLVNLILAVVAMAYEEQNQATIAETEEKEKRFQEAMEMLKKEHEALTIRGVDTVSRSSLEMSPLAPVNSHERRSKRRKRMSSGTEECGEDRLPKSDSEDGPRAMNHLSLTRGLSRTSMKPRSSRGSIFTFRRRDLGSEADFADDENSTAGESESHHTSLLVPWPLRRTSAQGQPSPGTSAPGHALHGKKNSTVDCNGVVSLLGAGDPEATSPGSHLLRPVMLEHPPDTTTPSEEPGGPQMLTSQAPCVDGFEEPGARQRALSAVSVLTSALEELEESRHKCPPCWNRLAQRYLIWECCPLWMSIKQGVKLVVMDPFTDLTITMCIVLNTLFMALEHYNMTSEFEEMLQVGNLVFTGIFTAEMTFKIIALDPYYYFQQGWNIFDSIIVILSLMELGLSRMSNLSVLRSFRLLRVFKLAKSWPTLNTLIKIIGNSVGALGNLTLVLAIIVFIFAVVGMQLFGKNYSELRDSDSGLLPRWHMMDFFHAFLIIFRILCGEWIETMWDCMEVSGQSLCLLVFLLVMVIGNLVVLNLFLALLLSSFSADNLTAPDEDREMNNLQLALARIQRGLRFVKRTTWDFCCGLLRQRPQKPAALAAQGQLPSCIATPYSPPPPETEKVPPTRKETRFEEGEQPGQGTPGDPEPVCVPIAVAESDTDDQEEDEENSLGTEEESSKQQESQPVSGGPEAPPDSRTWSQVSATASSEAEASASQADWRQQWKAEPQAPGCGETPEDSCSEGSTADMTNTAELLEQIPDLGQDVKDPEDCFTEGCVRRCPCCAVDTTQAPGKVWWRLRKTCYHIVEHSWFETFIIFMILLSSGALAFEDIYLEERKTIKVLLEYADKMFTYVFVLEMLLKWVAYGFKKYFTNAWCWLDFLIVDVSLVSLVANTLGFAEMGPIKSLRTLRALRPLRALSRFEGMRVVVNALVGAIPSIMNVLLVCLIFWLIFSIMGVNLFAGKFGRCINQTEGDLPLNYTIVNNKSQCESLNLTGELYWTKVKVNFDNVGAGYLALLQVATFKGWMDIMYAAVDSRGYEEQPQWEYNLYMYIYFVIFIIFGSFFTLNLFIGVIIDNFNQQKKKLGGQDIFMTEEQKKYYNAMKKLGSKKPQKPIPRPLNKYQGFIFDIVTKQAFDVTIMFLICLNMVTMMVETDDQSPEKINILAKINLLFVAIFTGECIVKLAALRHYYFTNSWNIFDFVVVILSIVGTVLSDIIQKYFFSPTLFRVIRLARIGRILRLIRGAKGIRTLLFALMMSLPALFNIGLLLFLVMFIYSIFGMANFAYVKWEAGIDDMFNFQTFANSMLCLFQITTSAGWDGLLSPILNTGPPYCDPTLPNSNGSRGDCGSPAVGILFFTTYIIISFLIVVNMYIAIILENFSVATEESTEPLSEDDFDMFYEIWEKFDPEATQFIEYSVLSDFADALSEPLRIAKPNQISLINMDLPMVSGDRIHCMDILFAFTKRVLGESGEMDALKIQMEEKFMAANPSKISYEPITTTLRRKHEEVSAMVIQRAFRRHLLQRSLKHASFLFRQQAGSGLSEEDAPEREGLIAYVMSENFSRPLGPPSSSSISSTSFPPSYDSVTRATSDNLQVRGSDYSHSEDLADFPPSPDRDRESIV
Chain of Voltage-gated inwardly rectifying potassium channel KCNH2 (Q12809 whole entry): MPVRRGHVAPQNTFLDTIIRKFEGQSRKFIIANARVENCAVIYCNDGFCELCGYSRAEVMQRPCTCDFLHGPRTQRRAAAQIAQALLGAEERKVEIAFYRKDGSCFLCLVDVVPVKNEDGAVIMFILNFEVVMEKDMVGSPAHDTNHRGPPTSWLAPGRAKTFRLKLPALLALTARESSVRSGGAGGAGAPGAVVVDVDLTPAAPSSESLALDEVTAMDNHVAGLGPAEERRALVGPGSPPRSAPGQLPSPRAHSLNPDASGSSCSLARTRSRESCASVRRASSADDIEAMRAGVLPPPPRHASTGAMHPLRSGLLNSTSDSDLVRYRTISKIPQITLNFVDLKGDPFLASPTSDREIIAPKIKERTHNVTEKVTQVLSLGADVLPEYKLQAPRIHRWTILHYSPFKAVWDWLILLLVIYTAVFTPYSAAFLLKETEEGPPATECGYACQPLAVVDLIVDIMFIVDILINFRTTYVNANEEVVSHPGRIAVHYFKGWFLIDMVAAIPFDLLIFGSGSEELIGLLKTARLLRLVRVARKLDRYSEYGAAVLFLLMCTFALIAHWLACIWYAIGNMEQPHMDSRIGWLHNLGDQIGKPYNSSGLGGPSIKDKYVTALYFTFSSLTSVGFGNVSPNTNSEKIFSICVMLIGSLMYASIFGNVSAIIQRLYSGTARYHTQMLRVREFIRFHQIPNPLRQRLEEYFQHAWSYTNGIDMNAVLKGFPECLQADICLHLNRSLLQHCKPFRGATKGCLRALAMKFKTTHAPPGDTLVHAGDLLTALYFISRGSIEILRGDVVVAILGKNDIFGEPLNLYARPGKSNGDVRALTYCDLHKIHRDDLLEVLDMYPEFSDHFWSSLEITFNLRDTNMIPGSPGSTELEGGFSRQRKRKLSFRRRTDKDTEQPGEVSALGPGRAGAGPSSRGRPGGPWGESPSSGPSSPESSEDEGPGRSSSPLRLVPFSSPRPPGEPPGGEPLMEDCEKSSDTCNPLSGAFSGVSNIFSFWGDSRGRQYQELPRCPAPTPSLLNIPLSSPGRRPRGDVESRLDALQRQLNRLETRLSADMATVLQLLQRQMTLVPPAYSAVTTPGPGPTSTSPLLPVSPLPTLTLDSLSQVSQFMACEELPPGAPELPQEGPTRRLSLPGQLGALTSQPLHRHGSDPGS

SMILES: Cc1c([C@@H]2CN3CCN(C(=O)Cc4ccc(-n5cnnn5)cn4)C[C@H]3CO2)ccc(F)c1C#N
- fold change (FC) (Rattus norvegicus [1]): 1.8
- bioavailability [2]: 100%
- Activity [3]: Non-Toxic
- IC50 [4]: 4.1 µM
- bioavailability [5]: 46%
- fraction unbound [6]: 0.48
- IC50 [7]: > 30 µM
- fraction unbound [8]: 0.6
- AUC/dose [9]: 0.79 µM·kg·h/mg
- Activity (Rattus norvegicus [10]): -16 mmHg
- fraction unbound [11]: 0.58
- remaining at 0.75 h [12]: 72%
- fold change (FC) (Rattus norvegicus [13]): 1.6
- inhibition [14]: > 50%
- AUC/dose [15]: 6 µM·kg·h/mg
- IC50 [16]: 73 nM
- Cp(f)max [17]: 83 µM
- IC50 (Cytochrome P450 2C9): > 50 µM
- remaining at 1.5 h [18]: 92%
- AUC/dose [19]: 16.7 µM·kg·h/mg
- IC50 (Cytochrome P450 3A4): > 50 µM
- IC50 [20]: 20.3 µM
- fold change (FC) (Rattus norvegicus [21]): 1.4
- IC50 [22]: > 30 µM
- half-life [23]: 90 min
- half-life [24]: 300 min
- Papp [25]: Permeable
- IC50 [26]: > 100 µM
- Activity (Rattus norvegicus [27]): -16 mmHg
- IC50 (Cytochrome P450 2D6): > 50 µM
- remaining at 0.75 h [28]: 82%
